≈ marks a conversion by molar mass, not a printed value.
The compounds below were run on Candida albicans (assay: Minimum inhibitory concentration (MIC) against Candida albicans).
Assay type: functional
Method in brief: (§1)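 Broth microdilution in Sabouraud's glucose broth. Final inocula 1×10^5 cells/mL for the yeast (C. albicans) and 1×10^5 conidia/mL for the mold (A. fumigatus) and the dermatophyte (T. asteroides). MIC read as the fungistatic end point. Lowest value of duplicated experiments.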

Point of comparison: `CCC=C(c1cc(Cl)ccc1OCc1ccc(Cl)cc1)n1ccnc1`, MIC 6.2 µg/mL (≈ 16.6 µM). Against it:
- C=C(c1cc(Cl)cc(Cl)c1OCc1ccsc1)n1ccnc1 — higher, > 100 µg/mL
- CC(C)=C(c1ccccc1OCc1ccc(Cl)cc1Cl)n1ccnc1 — 2-fold higher, 12.5 µg/mL (≈ 33.5 µM)
- CC(C)=C(c1ccccc1OCc1cccc(Cl)c1)n1ccnc1 — 2-fold higher, 12.5 µg/mL (≈ 36.9 µM)
- C=C(c1ccccc1OCCc1ccc(Cl)cc1Cl)n1ccnc1 — 4-fold higher, 25 µg/mL (≈ 69.6 µM)
- CC=C(c1cc(Cl)ccc1OCc1ccccc1)n1ccnc1 — the same, 6.2 µg/mL (≈ 19.1 µM)
- C=C(c1cc(Cl)ccc1OC(CC)c1ccccc1)n1ccnc1 (centres undefined) — higher, > 100 µg/mL
- CC(C)=C(c1cc(Cl)ccc1OCCCOc1ccc(Cl)cc1)n1ccnc1 — higher, > 100 µg/mL
- CC(C)=C(c1ccccc1OCCCc1ccccc1)n1ccnc1 — 4-fold higher, 25 µg/mL (≈ 75.2 µM)
- C=C(c1ccccc1OCc1ccc([N+](=O)[O-])cc1)n1ccnc1 — 2-fold higher, 12.5 µg/mL (≈ 38.9 µM)
- CC=C(c1cc(Cl)ccc1OCc1ccc(Cl)cc1Cl)n1ccnc1 — 2-fold higher, 12.5 µg/mL (≈ 31.7 µM)
- C=C(c1cc(Cl)ccc1OCc1ccc(C)cc1)n1ccnc1 — 4-fold higher, 25 µg/mL (≈ 77 µM)
- C=C(c1ccccc1OCCOc1ccccc1)n1ccnc1 — 8.1-fold higher, 50 µg/mL (≈ 163 µM)
- CC(C)=C(c1ccccc1OCc1ccccc1)n1ccnc1 — 4-fold higher, 25 µg/mL (≈ 82.1 µM)
- C=C(c1cc(Cl)ccc1OC(C)c1cccc(Cl)c1)n1ccnc1 (centres undefined) — the same, 6.2 µg/mL (≈ 17.3 µM)
- C=C(c1cc(Cl)ccc1OC(CCC)c1ccccc1)n1ccnc1 (centres undefined) — higher, > 100 µg/mL
- C/C=C(\c1ccccc1OC(C)c1cccc(Cl)c1)n1ccnc1 (centres undefined) — 2-fold lower, 3.1 µg/mL (≈ 9.15 µM)
- C=C(c1ccccc1OCc1ccc(Cl)cc1Cl)n1ccnc1 — 8.1-fold higher, 50 µg/mL (≈ 145 µM)
- C=C(c1ccccc1OC(C)c1cccc(Cl)c1)n1ccnc1 (centres undefined) — the same, 6.2 µg/mL (≈ 19.1 µM)
- CCC=C(c1cc(Cl)ccc1OCc1ccc(Cl)cc1Cl)n1ccnc1 — 2-fold higher, 12.5 µg/mL (≈ 30.7 µM)
- CC(C)=C(c1cc(Cl)ccc1OCc1ccc(Cl)c(Cl)c1)n1ccnc1 — 2-fold higher, 12.5 µg/mL (≈ 30.7 µM)
- C=C(c1ccccc1OC)n1ccnc1 — higher, > 100 µg/mL
- C=C(c1ccc(Cl)cc1OC)n1ccnc1 — higher, > 100 µg/mL
- C=C(c1ccc(Cl)cc1OCc1ccc(Cl)cc1)n1ccnc1 — higher, > 100 µg/mL
- C=C(c1cc(Cl)cc(Cl)c1OCc1ccsc1Cl)n1ccnc1 — higher, > 100 µg/mL
- C=C(c1ccccc1OC(C)c1ccccc1)n1ccnc1 (centres undefined) — 4-fold higher, 25 µg/mL (≈ 86.1 µM)
- C=C(c1ccccc1OCc1ccc(C)cc1)n1ccnc1 — 2-fold lower, 3.1 µg/mL (≈ 10.7 µM)
- C=C(c1ccccc1OCc1ccccc1Cl)n1ccnc1 — the same, 6.2 µg/mL (≈ 19.9 µM)
- C=C(c1cc(Cl)ccc1OC(C)c1ccccc1)n1ccnc1 (centres undefined) — 4-fold higher, 25 µg/mL (≈ 77 µM)
- C=C(c1c(Cl)ccc(Cl)c1OCc1ccc(Cl)cc1)n1ccnc1 — higher, > 100 µg/mL
- CC=C(c1ccccc1OCc1cccc(Cl)c1)n1ccnc1 — the same, 6.2 µg/mL (≈ 19.1 µM)
- C=C(c1ccccc1OCc1ccc(Cl)c(Cl)c1)n1ccnc1 — 4-fold higher, 25 µg/mL (≈ 72.4 µM)
- C=C(c1ccccc1NCc1ccc(Cl)cc1)n1ccnc1 — higher, > 100 µg/mL
- C=C(c1cc(Cl)ccc1OCCCC)n1ccnc1 — 4-fold higher, 25 µg/mL (≈ 90.3 µM)
- C=C(c1ccccc1OCc1ccsc1)n1ccnc1 — 8.1-fold higher, 50 µg/mL (≈ 177 µM)
- CC(C)=C(c1ccccc1OCc1ccc(C)cc1)n1ccnc1 — 4-fold higher, 25 µg/mL (≈ 78.5 µM)
- C=C(c1cc(Cl)cc(Cl)c1OCc1ccc(Cl)cc1)n1ccnc1 — higher, > 100 µg/mL
- C=C(c1cc(Cl)ccc1OC)n1ccnc1 — higher, > 100 µg/mL

The compounds below were run on Trichophyton benhamiae (assay: Minimum inhibitory concentration against Trichophyton asteroides).
Assay type: functional
Method in brief: as §1

Point of comparison: `CC=C(c1cc(Cl)ccc1OCc1ccccc1)n1ccnc1`, MIC 0.2 µg/mL (≈ 0.616 µM). Against it:
- C=C(c1cc(Cl)cc(Cl)c1OCc1ccsc1)n1ccnc1 — 31-fold higher, 6.2 µg/mL (≈ 17.7 µM)
- CC(C)=C(c1ccccc1OCc1ccc(Cl)cc1Cl)n1ccnc1 — 16-fold higher, 3.1 µg/mL (≈ 8.3 µM)
- CC(C)=C(c1ccccc1OCc1cccc(Cl)c1)n1ccnc1 — 16-fold higher, 3.1 µg/mL (≈ 9.15 µM)
- C=C(c1ccccc1OCCc1ccc(Cl)cc1Cl)n1ccnc1 — 2-fold lower, 0.1 µg/mL (≈ 0.278 µM)
- C=C(c1cc(Cl)ccc1OC(CC)c1ccccc1)n1ccnc1 (centres undefined) — 2-fold lower, 0.1 µg/mL (≈ 0.295 µM)
- CC(C)=C(c1cc(Cl)ccc1OCCCOc1ccc(Cl)cc1)n1ccnc1 — 16-fold higher, 3.1 µg/mL (≈ 7.43 µM)
- CC(C)=C(c1ccccc1OCCCc1ccccc1)n1ccnc1 — the same, 0.2 µg/mL (≈ 0.602 µM)
- C=C(c1ccccc1OCc1ccc([N+](=O)[O-])cc1)n1ccnc1 — 2-fold lower, 0.1 µg/mL (≈ 0.311 µM)
- CC=C(c1cc(Cl)ccc1OCc1ccc(Cl)cc1Cl)n1ccnc1 — 8-fold higher, 1.6 µg/mL (≈ 4.06 µM)
- C=C(c1cc(Cl)ccc1OCc1ccc(C)cc1)n1ccnc1 — 4-fold higher, 0.8 µg/mL (≈ 2.46 µM)
- C=C(c1ccccc1OCCOc1ccccc1)n1ccnc1 — 2-fold lower, 0.1 µg/mL (≈ 0.326 µM)
- CC(C)=C(c1ccccc1OCc1ccccc1)n1ccnc1 — 8-fold higher, 1.6 µg/mL (≈ 5.26 µM)
- C=C(c1cc(Cl)ccc1OC(C)c1cccc(Cl)c1)n1ccnc1 (centres undefined) — 2-fold lower, 0.1 µg/mL (≈ 0.278 µM)
- C=C(c1cc(Cl)ccc1OC(CCC)c1ccccc1)n1ccnc1 (centres undefined) — 4-fold higher, 0.8 µg/mL (≈ 2.27 µM)
- C/C=C(\c1ccccc1OC(C)c1cccc(Cl)c1)n1ccnc1 (centres undefined) — 2-fold lower, 0.1 µg/mL (≈ 0.295 µM)
- C=C(c1ccccc1OCc1ccc(Cl)cc1Cl)n1ccnc1 — 2-fold lower, 0.1 µg/mL (≈ 0.29 µM)
- C=C(c1ccccc1OC(C)c1cccc(Cl)c1)n1ccnc1 (centres undefined) — 2-fold higher, 0.4 µg/mL (≈ 1.23 µM)
- CCC=C(c1cc(Cl)ccc1OCc1ccc(Cl)cc1Cl)n1ccnc1 — the same, 0.2 µg/mL (≈ 0.491 µM)
- CC(C)=C(c1cc(Cl)ccc1OCc1ccc(Cl)c(Cl)c1)n1ccnc1 — 16-fold higher, 3.1 µg/mL (≈ 7.6 µM)
- CCC=C(c1cc(Cl)ccc1OCc1ccc(Cl)cc1)n1ccnc1 — 2-fold higher, 0.4 µg/mL (≈ 1.07 µM)
- C=C(c1ccccc1OC)n1ccnc1 — 8-fold higher, 1.6 µg/mL (≈ 7.99 µM)
- C=C(c1ccc(Cl)cc1OC)n1ccnc1 — 120-fold higher, 25 µg/mL (≈ 107 µM)
- C=C(c1ccc(Cl)cc1OCc1ccc(Cl)cc1)n1ccnc1 — higher, > 100 µg/mL
- C=C(c1cc(Cl)cc(Cl)c1OCc1ccsc1Cl)n1ccnc1 — 16-fold higher, 3.1 µg/mL (≈ 8.04 µM)
- C=C(c1ccccc1OC(C)c1ccccc1)n1ccnc1 (centres undefined) — 2-fold lower, 0.1 µg/mL (≈ 0.344 µM)
- C=C(c1ccccc1OCc1ccc(C)cc1)n1ccnc1 — 2-fold lower, 0.1 µg/mL (≈ 0.344 µM)
- C=C(c1ccccc1OCc1ccccc1Cl)n1ccnc1 — 2-fold lower, 0.1 µg/mL (≈ 0.322 µM)
- C=C(c1cc(Cl)ccc1OC(C)c1ccccc1)n1ccnc1 (centres undefined) — 2-fold lower, 0.1 µg/mL (≈ 0.308 µM)
- C=C(c1c(Cl)ccc(Cl)c1OCc1ccc(Cl)cc1)n1ccnc1 — 62-fold higher, 12.5 µg/mL (≈ 32.9 µM)
- CC=C(c1ccccc1OCc1cccc(Cl)c1)n1ccnc1 — 16-fold higher, 3.1 µg/mL (≈ 9.54 µM)
- C=C(c1ccccc1OCc1ccc(Cl)c(Cl)c1)n1ccnc1 — 2-fold lower, 0.1 µg/mL (≈ 0.29 µM)
- C=C(c1ccccc1NCc1ccc(Cl)cc1)n1ccnc1 — higher, > 100 µg/mL
- C=C(c1cc(Cl)ccc1OCCCC)n1ccnc1 — the same, 0.2 µg/mL (≈ 0.723 µM)
- C=C(c1ccccc1OCc1ccsc1)n1ccnc1 — 2-fold lower, 0.1 µg/mL (≈ 0.354 µM)
- CC(C)=C(c1ccccc1OCc1ccc(C)cc1)n1ccnc1 — 16-fold higher, 3.1 µg/mL (≈ 9.74 µM)
- C=C(c1cc(Cl)cc(Cl)c1OCc1ccc(Cl)cc1)n1ccnc1 — 31-fold higher, 6.2 µg/mL (≈ 16.3 µM)
- C=C(c1cc(Cl)ccc1OC)n1ccnc1 — 2-fold higher, 0.4 µg/mL (≈ 1.7 µM)

Each compound was assayed on Aspergillus fumigatus (assay: Minimum inhibitory concentration (MIC) against Aspergillus fumigatus).
Assay type: functional
Method in brief: as §1

Point of comparison: `C=C(c1ccccc1OCCc1ccc(Cl)cc1Cl)n1ccnc1`, MIC 0.4 µg/mL (≈ 1.11 µM). Against it:
- C=C(c1cc(Cl)cc(Cl)c1OCc1ccsc1)n1ccnc1 — 250-fold higher, 100 µg/mL (≈ 285 µM)
- CC(C)=C(c1ccccc1OCc1ccc(Cl)cc1Cl)n1ccnc1 — 4-fold higher, 1.6 µg/mL (≈ 4.29 µM)
- CC(C)=C(c1ccccc1OCc1cccc(Cl)c1)n1ccnc1 — 7.8-fold higher, 3.1 µg/mL (≈ 9.15 µM)
- CC=C(c1cc(Cl)ccc1OCc1ccccc1)n1ccnc1 — 7.8-fold higher, 3.1 µg/mL (≈ 9.54 µM)
- C=C(c1cc(Cl)ccc1OC(CC)c1ccccc1)n1ccnc1 (centres undefined) — 31-fold higher, 12.5 µg/mL (≈ 36.9 µM)
- CC(C)=C(c1cc(Cl)ccc1OCCCOc1ccc(Cl)cc1)n1ccnc1 — higher, > 100 µg/mL
- CC(C)=C(c1ccccc1OCCCc1ccccc1)n1ccnc1 — 4-fold higher, 1.6 µg/mL (≈ 4.81 µM)
- C=C(c1ccccc1OCc1ccc([N+](=O)[O-])cc1)n1ccnc1 — 16-fold higher, 6.2 µg/mL (≈ 19.3 µM)
- CC=C(c1cc(Cl)ccc1OCc1ccc(Cl)cc1Cl)n1ccnc1 — the same, 0.4 µg/mL (≈ 1.02 µM)
- C=C(c1cc(Cl)ccc1OCc1ccc(C)cc1)n1ccnc1 — 4-fold higher, 1.6 µg/mL (≈ 4.93 µM)
- C=C(c1ccccc1OCCOc1ccccc1)n1ccnc1 — 31-fold higher, 12.5 µg/mL (≈ 40.8 µM)
- CC(C)=C(c1ccccc1OCc1ccccc1)n1ccnc1 — 31-fold higher, 12.5 µg/mL (≈ 41.1 µM)
- C=C(c1cc(Cl)ccc1OC(C)c1cccc(Cl)c1)n1ccnc1 (centres undefined) — 31-fold higher, 12.5 µg/mL (≈ 34.8 µM)
- C=C(c1cc(Cl)ccc1OC(CCC)c1ccccc1)n1ccnc1 (centres undefined) — higher, > 100 µg/mL
- C/C=C(\c1ccccc1OC(C)c1cccc(Cl)c1)n1ccnc1 (centres undefined) — 4-fold higher, 1.6 µg/mL (≈ 4.72 µM)
- C=C(c1ccccc1OCc1ccc(Cl)cc1Cl)n1ccnc1 — 4-fold higher, 1.6 µg/mL (≈ 4.63 µM)
- C=C(c1ccccc1OC(C)c1cccc(Cl)c1)n1ccnc1 (centres undefined) — 31-fold higher, 12.5 µg/mL (≈ 38.5 µM)
- CCC=C(c1cc(Cl)ccc1OCc1ccc(Cl)cc1Cl)n1ccnc1 — 2-fold higher, 0.8 µg/mL (≈ 1.96 µM)
- CC(C)=C(c1cc(Cl)ccc1OCc1ccc(Cl)c(Cl)c1)n1ccnc1 — 16-fold higher, 6.2 µg/mL (≈ 15.2 µM)
- CCC=C(c1cc(Cl)ccc1OCc1ccc(Cl)cc1)n1ccnc1 — 2-fold higher, 0.8 µg/mL (≈ 2.14 µM)
- C=C(c1ccccc1OC)n1ccnc1 — 31-fold higher, 12.5 µg/mL (≈ 62.4 µM)
- C=C(c1ccc(Cl)cc1OC)n1ccnc1 — 250-fold higher, 100 µg/mL (≈ 426 µM)
- C=C(c1ccc(Cl)cc1OCc1ccc(Cl)cc1)n1ccnc1 — higher, > 100 µg/mL
- C=C(c1cc(Cl)cc(Cl)c1OCc1ccsc1Cl)n1ccnc1 — 120-fold higher, 50 µg/mL (≈ 130 µM)
- C=C(c1ccccc1OC(C)c1ccccc1)n1ccnc1 (centres undefined) — 16-fold higher, 6.2 µg/mL (≈ 21.4 µM)
- C=C(c1ccccc1OCc1ccc(C)cc1)n1ccnc1 — 7.8-fold higher, 3.1 µg/mL (≈ 10.7 µM)
- C=C(c1ccccc1OCc1ccccc1Cl)n1ccnc1 — 2-fold higher, 0.8 µg/mL (≈ 2.57 µM)
- C=C(c1cc(Cl)ccc1OC(C)c1ccccc1)n1ccnc1 (centres undefined) — 16-fold higher, 6.3 µg/mL (≈ 19.4 µM)
- C=C(c1c(Cl)ccc(Cl)c1OCc1ccc(Cl)cc1)n1ccnc1 — higher, > 100 µg/mL
- CC=C(c1ccccc1OCc1cccc(Cl)c1)n1ccnc1 — 4-fold higher, 1.6 µg/mL (≈ 4.93 µM)
- C=C(c1ccccc1OCc1ccc(Cl)c(Cl)c1)n1ccnc1 — 7.8-fold higher, 3.1 µg/mL (≈ 8.98 µM)
- C=C(c1ccccc1NCc1ccc(Cl)cc1)n1ccnc1 — higher, > 100 µg/mL
- C=C(c1cc(Cl)ccc1OCCCC)n1ccnc1 — the same, 0.4 µg/mL (≈ 1.45 µM)
- C=C(c1ccccc1OCc1ccsc1)n1ccnc1 — 7.8-fold higher, 3.1 µg/mL (≈ 11 µM)
- CC(C)=C(c1ccccc1OCc1ccc(C)cc1)n1ccnc1 — 16-fold higher, 6.2 µg/mL (≈ 19.5 µM)
- C=C(c1cc(Cl)cc(Cl)c1OCc1ccc(Cl)cc1)n1ccnc1 — higher, > 100 µg/mL
- C=C(c1cc(Cl)ccc1OC)n1ccnc1 — 7.8-fold higher, 3.1 µg/mL (≈ 13.2 µM)

Source: ChEMBL document CHEMBL1123801, “Synthesis and antifungal activity of new 1-vinylimidazoles” (1987)
